In ChEMBL document CHEMBL1143775, “Convenient one pot synthesis of some novel derivatives of thiazolo[2,3-b]dihydropyrimidinone possessing 4-methylthiophenyl moiety and evaluation of their antibacterial and antifungal activities” (2007):
Converted amounts (≈) assume the structure as drawn.

How the values were obtained:
Type in all cases: functional
Klebsiella pneumoniae [1] = test: Antibacterial activity against Klebsiella pneumoniae at 10 ug/ml; settings: read-out: IZ
Summary of the method: (§1)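 Compound-loaded discs were placed on nutrient agar inoculated separately with fresh bacterial strains. Plates were incubated at 37 °C for 24 h with separate solvent and growth controls. Zone of inhibition and MIC were measured. Ciprofloxacin was the reference drug.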

Aspergillus fumigatus [2] = test: Antifungal activity against Aspergillus fumigatus NCIM 902 by dilution method
Summary of the method: (§2)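 Serial dilution method on Sabouraud agar (peptone, D-glucose, agar; pH 5.7) seeded with a saline spore suspension made from a loopful of each strain. Plates were dried for 1 h at incubator temperature. Test solutions in DMSO went into punched wells, with a DMSO control. Incubation was at 37 °C for 3–4 days. Zone of inhibition and MIC were read against ciclopiroxolamine as standard.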

Aspergillus fumigatus [3] = test: Antifungal activity against Aspergillus fumigatus NCIM 902 at 10 ug/ml; settings: read-out: IZ; summary of the method: as §2
Aspergillus flavus [4] = test: Antifungal activity against Aspergillus flavus NCIM 524 by dilution method; summary of the method: as §2
Candida albicans [5] = test: Antifungal activity against Candida albicans NCIM 3100 at 10 ug/ml; settings: read-out: IZ; summary of the method: as §2
Talaromyces marneffei [6] = test: Antifungal activity against Penicillium marneffei by dilution method; summary of the method: as §2
Candida albicans [7] = test: Antifungal activity against Candida albicans NCIM 3100 by dilution method; summary of the method: as §2
Staphylococcus aureus [8] = test: Antibacterial activity against Staphylococcus aureus ATCC 25923; summary of the method: as §1
Escherichia coli [9] = test: Antibacterial activity against Escherichia coli ATCC 25922 at 10 ug/ml; settings: read-out: IZ; summary of the method: as §1
Klebsiella pneumoniae [10] = test: Antibacterial activity against Klebsiella pneumoniae; summary of the method: as §1
Aspergillus flavus [11] = test: Antifungal activity against Aspergillus flavus NCIM 524 at 10 ug/ml; settings: read-out: IZ; summary of the method: as §2
Staphylococcus aureus [12] = test: Antibacterial activity against Staphylococcus aureus ATCC 25923 at 10 ug/ml by disk diffusion method; settings: read-out: IZ; summary of the method: as §1
Escherichia coli [13] = test: Antibacterial activity against Escherichia coli ATCC 25922; summary of the method: as §1
Pseudomonas aeruginosa [14] = test: Antibacterial activity against Pseudomonas aeruginosa ATCC 27853 at 10 ug/ml; settings: read-out: IZ; summary of the method: as §1
Pseudomonas aeruginosa [15] = test: Antibacterial activity against Pseudomonas aeruginosa ATCC 27853; summary of the method: as §1
Talaromyces marneffei [16] = test: Antifungal activity against Penicillium marneffei at 10 ug/ml; settings: read-out: IZ; summary of the method: as §2

SMILES | zone of inhibition at 10 µg/mL (Klebsiella pneumoniae [1]) [mm] | MIC (Aspergillus fumigatus [2]) [µg/mL] | zone of inhibition at 10 µg/mL (Aspergillus fumigatus [3]) [mm] | MIC (Aspergillus flavus [4]) [µg/mL] | zone of inhibition at 10 µg/mL (Candida albicans [5]) [mm] | MIC (Talaromyces marneffei [6]) [µg/mL] | MIC (Candida albicans [7]) [µg/mL] | MIC (Staphylococcus aureus [8]) [µg/mL] | zone of inhibition at 10 µg/mL (Escherichia coli [9]) [mm] | MIC (Klebsiella pneumoniae [10]) [µg/mL] | zone of inhibition at 10 µg/mL (Aspergillus flavus [11]) [mm] | zone of inhibition at 10 µg/mL (Staphylococcus aureus [12]) [mm] | MIC (Escherichia coli [13]) [µg/mL] | zone of inhibition at 10 µg/mL (Pseudomonas aeruginosa [14]) [mm] | MIC (Pseudomonas aeruginosa [15]) [µg/mL] | zone of inhibition at 10 µg/mL (Talaromyces marneffei [16]) [mm]
CCOC(=O)C1=C(C)N=c2s/c(=C\c3ccc(O)cc3)c(=O)n2C1c1ccc(SC)cc1 (stereo unspecified) | 12 | 12.5 (≈ 26.8 µM) | 10 | 25 (≈ 53.6 µM) | 10 | 12.5 (≈ 26.8 µM) | 12.5 (≈ 26.8 µM) | 25 (≈ 53.6 µM) | 12 | 12.5 (≈ 26.8 µM) | 10 | 12 | 25 (≈ 53.6 µM) | 15 | 12.5 (≈ 26.8 µM) | 12
CCOC(=O)C1=C(C)N=c2s/c(=C\c3ccc4c(c3)OCO4)c(=O)n2C1c1ccc(SC)cc1 (stereo unspecified) | 10 | 12.5 (≈ 25.3 µM) | 12 | 25 (≈ 50.5 µM) | 11 | 12.5 (≈ 25.3 µM) | 12.5 (≈ 25.3 µM) | 25 (≈ 50.5 µM) | 10 | 12.5 (≈ 25.3 µM) | 12 | 10 | 25 (≈ 50.5 µM) | 10 | 12.5 (≈ 25.3 µM) | 10
CCOC(=O)C1=C(C)N=c2s/c(=C\c3ccc(Cl)cc3)c(=O)n2C1c1ccc(SC)cc1 (stereo unspecified) | 10 | 12.5 (≈ 25.8 µM) | 11 | 25 (≈ 51.5 µM) | 11 | 12.5 (≈ 25.8 µM) | 12.5 (≈ 25.8 µM) | 25 (≈ 51.5 µM) | 10 | 12.5 (≈ 25.8 µM) | 12 | 10 | 25 (≈ 51.5 µM) | 12 | 12.5 (≈ 25.8 µM) | 10
CCOC(=O)C1=C(C)N=c2s/c(=C\c3ccc(F)c(Oc4ccccc4)c3)c(=O)n2C1c1ccc(SC)cc1 (stereo unspecified) | 12 | 12.5 (≈ 22.3 µM) | 12 | 12.5 (≈ 22.3 µM) | 20 | 6 (≈ 10.7 µM) | 6 (≈ 10.7 µM) | 12.5 (≈ 22.3 µM) | 10 | 12.5 (≈ 22.3 µM) | 18 | 19 | 25 (≈ 44.6 µM) | 12 | 12.5 (≈ 22.3 µM) | 19
CCOC(=O)C1=C(C)N=c2s/c(=C\c3ccc(-c4ccc(Br)cc4)o3)c(=O)n2C1c1ccc(SC)cc1 (stereo unspecified) | 20 | 12.5 (≈ 21 µM) | 12 | 12.5 (≈ 21 µM) | 19 | 6 (≈ 10.1 µM) | 6 (≈ 10.1 µM) | 12.5 (≈ 21 µM) | 18 | 6 (≈ 10.1 µM) | 18 | 18 | 12.5 (≈ 21 µM) | 23 | 6 (≈ 10.1 µM) | 20
CCOC(=O)C1=C(C)N=c2s/c(=C\c3ccc(OC)cc3)c(=O)n2C1c1ccc(SC)cc1 (stereo unspecified) | 21 | 6 (≈ 12.5 µM) | 21 | 12.5 (≈ 26 µM) | 20 | 12.5 (≈ 26 µM) | 6 (≈ 12.5 µM) | 25 (≈ 52 µM) | 10 | 6 (≈ 12.5 µM) | 17 | 12 | 25 (≈ 52 µM) | 24 | 6 (≈ 12.5 µM) | 12
CCOC(=O)C1=C(C)N=c2s/c(=C\c3ccc(-c4ccc(Cl)cc4)o3)c(=O)n2C1c1ccc(SC)cc1 (stereo unspecified) | 12 | 12.5 (≈ 22.7 µM) | 10 | 12.5 (≈ 22.7 µM) | 19 | 12.5 (≈ 22.7 µM) | 6 (≈ 10.9 µM) | 25 (≈ 45.4 µM) | 10 | 12.5 (≈ 22.7 µM) | 17 | 12 | 25 (≈ 45.4 µM) | 10 | 12.5 (≈ 22.7 µM) | 11
CCOC(=O)C1=C(C)N=c2s/c(=C\c3ccc(-c4ccc([N+](=O)[O-])cc4)o3)c(=O)n2C1c1ccc(SC)cc1 (stereo unspecified) | 11 | 12.5 (≈ 22.3 µM) | 17 | 25 (≈ 44.5 µM) | 12 | 12.5 (≈ 22.3 µM) | 12.5 (≈ 22.3 µM) | 25 (≈ 44.5 µM) | 12 | 12.5 (≈ 22.3 µM) | 12 | 10 | 25 (≈ 44.5 µM) | 13 | 12.5 (≈ 22.3 µM) | 11
CCOC(=O)C1=C(C)N=c2s/c(=C\c3ccc(SC)cc3)c(=O)n2C1c1ccc(SC)cc1 (stereo unspecified) | 12 | 12.5 (≈ 25.2 µM) | 12 | 25 (≈ 50.3 µM) | 10 | 12.5 (≈ 25.2 µM) | 12.5 (≈ 25.2 µM) | 25 (≈ 50.3 µM) | 12 | 12.5 (≈ 25.2 µM) | 10 | 10 | 25 (≈ 50.3 µM) | 13 | 12.5 (≈ 25.2 µM) | 12
CCOC(=O)C1=C(C)N=c2s/c(=C\c3ccc(Cl)cc3Cl)c(=O)n2C1c1ccc(SC)cc1 (stereo unspecified) | 10 | 12.5 (≈ 24.1 µM) | 11 | 25 (≈ 48.1 µM) | 12 | 12.5 (≈ 24.1 µM) | 12.5 (≈ 24.1 µM) | 12.5 (≈ 24.1 µM) | 11 | 12.5 (≈ 24.1 µM) | 10 | 18 | 25 (≈ 48.1 µM) | 13 | 12.5 (≈ 24.1 µM) | 10
CCOC(=O)C1=C(C)N=c2s/c(=C\c3ccc(F)cc3)c(=O)n2C1c1ccc(SC)cc1 (stereo unspecified) | 20 | 6 (≈ 12.8 µM) | 20 | 12.5 (≈ 26.7 µM) | 19 | 6 (≈ 12.8 µM) | 6 (≈ 12.8 µM) | 12.5 (≈ 26.7 µM) | 17 | 6 (≈ 12.8 µM) | 18 | 18 | 12.5 (≈ 26.7 µM) | 10 | 12.5 (≈ 26.7 µM) | 20
CCOC(=O)C1=C(C)N=c2s/c(=C\c3ccc(-c4ccc(Cl)cc4Cl)o3)c(=O)n2C1c1ccc(SC)cc1 (stereo unspecified) | 20 | 12.5 (≈ 21.3 µM) | 10 | 12.5 (≈ 21.3 µM) | 20 | 6 (≈ 10.2 µM) | 6 (≈ 10.2 µM) | 12.5 (≈ 21.3 µM) | 11 | 6 (≈ 10.2 µM) | 18 | 19 | 25 (≈ 42.7 µM) | 23 | 6 (≈ 10.2 µM) | 18
O=C(O)c1cn(C2CC2)c2cc(N3CCNCC3)c(F)cc2c1=O [CIPROFLOXACIN] | 20 |  |  |  |  |  |  | 12.5 (≈ 37.7 µM) | 18 | 6 (≈ 18.1 µM) |  | 19 | 12.5 (≈ 37.7 µM) | 25 | 6 (≈ 18.1 µM) | 
CCOC(=O)C1=C(C)N=c2s/c(=C\c3ccc(O)c(OC)c3)c(=O)n2C1c1ccc(SC)cc1 (stereo unspecified) | 18 | 6 (≈ 12.1 µM) | 21 | 25 (≈ 50.3 µM) | 10 | 6 (≈ 12.1 µM) | 12.5 (≈ 25.2 µM) | 12.5 (≈ 25.2 µM) | 18 | 12.5 (≈ 25.2 µM) | 11 | 20 | 12.5 (≈ 25.2 µM) | 23 | 6 (≈ 12.1 µM) | 19
